Test results taken from article PMC11865470 (Communications Biology, 2025).

Key:
Type in all cases: cell-based
NaV1.2 = NaV1.2 (Rattus norvegicus, UniProt P04775); experiment: whole-cell patch-clamp, off-target channel, 10 μM compound; conditions: vs 0.1% DMSO
Procedure, shortened: (§1)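 NaV channels, transiently transfected HEK293T cells, whole-cell, 16–24 h after seeding. Pipette (mM): 140 CsF, 1 EGTA, 10 NaCl, 10 HEPES, pH 7.4. Bath (mM): 140 NaCl, 5 KCl, 2 CaCl2, 1 MgCl2, 10 glucose, 10 HEPES, pH 7.4. Bath with 0.1% DMSO applied before 10 μM test compound. Inhibition ratios compared by unpaired t-test, n = 5.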

CaV2.2 = CaV2.2 (Rattus norvegicus, UniProt Q02294); experiment: whole-cell patch-clamp, off-target channel, 10 μM compound; conditions: for sensitivity of channel to compound: vs 0.1% DMSO
Procedure, shortened: (§2)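 CaV channels in transfected HEK293T cells, whole-cell. Pipette (mM): 120 CsMeSO3, 2 Mg-ATP, 11 EGTA, 10 HEPES, pH 7.4. Bath (mM): 138 NaCl, 5.6 KCl, 2.6 CaCl2, 20 TEA-Cl, 5 glucose, 5 HEPES, pH 7.4. 0.1% DMSO bath applied before 10 μM test compound. Inhibition ratios compared by unpaired t-test, n = 5.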

ASIC3 = target: T1, ASIC3 (Rattus norvegicus, UniProt O35240); experiment: whole-cell patch-clamp, off-target channel, 10 μM compound; conditions: vs 0.1% DMSO
T1 sequence (O35240 1-533): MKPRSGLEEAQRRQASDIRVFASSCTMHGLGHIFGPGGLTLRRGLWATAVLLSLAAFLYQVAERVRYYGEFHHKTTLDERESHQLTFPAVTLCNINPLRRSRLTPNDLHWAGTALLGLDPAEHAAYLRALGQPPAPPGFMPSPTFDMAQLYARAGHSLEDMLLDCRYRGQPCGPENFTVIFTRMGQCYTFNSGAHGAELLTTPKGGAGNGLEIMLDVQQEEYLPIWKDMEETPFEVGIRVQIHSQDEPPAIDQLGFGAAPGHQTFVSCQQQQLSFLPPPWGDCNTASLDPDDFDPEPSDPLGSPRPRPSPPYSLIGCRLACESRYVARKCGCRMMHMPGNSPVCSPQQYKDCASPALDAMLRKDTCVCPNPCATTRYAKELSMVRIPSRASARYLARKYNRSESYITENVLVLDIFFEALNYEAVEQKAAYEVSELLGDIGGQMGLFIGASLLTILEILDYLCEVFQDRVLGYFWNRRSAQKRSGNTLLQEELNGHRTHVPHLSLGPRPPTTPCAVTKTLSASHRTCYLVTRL
Procedure, shortened: (§3)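 ASIC channels in transfected HEK293T cells, whole-cell. Pipette (mM): 140 CsF, 11 EGTA, 1 CaCl2, 2 TEA-Cl, 4 MgCl2, 10 HEPES, pH 7.3. NaCl-based bath with 20 mM HEPES (pH 7.4) or 20 mM MES (pH 5.5). 0.1% DMSO bath applied before 10 μM test compound. Inhibition ratios compared by unpaired t-test, n = 5.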

mOtop1 R554Q = mOtop1 R554Q (Mus musculus, UniProt Q80VM9, R554Q); experiment: patch-clamp, mOtop1 mutant; conditions: Fig 5G, H
NaV1.5 = NaV1.5 (Homo sapiens, UniProt Q14524); experiment: whole-cell patch-clamp, off-target channel, 10 μM compound
Procedure, shortened: as §1

mOtop1 D244A = mOtop1 D244A (Mus musculus, UniProt Q80VM9, D244A); experiment: patch-clamp, mOtop1 mutant; conditions: 10 μM; pH 5.5
Procedure, shortened: (§4)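 Alanine-substituted mOtop1 mutants were co-transfected (2.5 μg channel plus 0.5 μg EGFP plasmid, Lipofectamine 2000) into PAC-knockout HEK293T cells. Whole-cell recording 16–24 h after seeding on PLL coverslips. Pipette (mM): 120 Cs-aspartate, 15 CsCl, 2 Mg-ATP, 5 EGTA, 2.4 CaCl2, 10 HEPES, pH 7.3. Bath (mM): 160 NMDG-Cl, 2 CaCl2, 10 MES, pH 5.5, with 10 μM test compound. Response compared with wild-type mOtop1.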

ASIC1a = ASIC1a (Rattus norvegicus, UniProt P55926); experiment: whole-cell patch-clamp, off-target channel, 10 μM compound; conditions: vs 0.1% DMSO
Procedure, shortened: as §3

hERG = hERG (Homo sapiens, UniProt Q12809); experiment: whole-cell patch-clamp, off-target channel, 10 μM compound
Procedure, shortened: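 hERG, transiently transfected HEK293T cells, whole-cell recording 16–24 h after seeding. Bath containing 0.1% DMSO applied first, then 10 μM test compound. Inhibition ratio from DMSO compared with that from compound by unpaired t-test, n = 5.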

Kir2.1 = Kir2.1 (Homo sapiens, UniProt P63252); experiment: whole-cell patch-clamp, off-target channel, 10 μM compound; conditions: vs 0.1% DMSO
mOtop1 L243A = mOtop1 L243A (Mus musculus, UniProt Q80VM9, L243A); experiment: patch-clamp, mOtop1 mutant; conditions: 10 μM; pH 5.5
Procedure, shortened: as §4

CaV3.1 = CaV3.1 (Homo sapiens, UniProt O43497); experiment: whole-cell patch-clamp, off-target channel, 10 μM compound
Procedure, shortened: as §2

mOtop1 T233A = mOtop1 T233A (Mus musculus, UniProt Q80VM9, T233A); experiment: patch-clamp, mOtop1 mutant; conditions: 10 μM; pH 5.5
Procedure, shortened: as §4

NaV1.7 = NaV1.7 (Homo sapiens, UniProt Q15858); experiment: whole-cell patch-clamp, off-target channel, 10 μM compound
Procedure, shortened: as §1

mOtop1 R554N = mOtop1 R554N (Mus musculus, UniProt Q80VM9, R554N); experiment: patch-clamp, mOtop1 mutant; conditions: Fig 5G, H
mOtop1 T240A = mOtop1 T240A (Mus musculus, UniProt Q80VM9, T240A); experiment: patch-clamp, mOtop1 mutant; conditions: 10 μM; pH 5.5
Procedure, shortened: as §4

mOtop1 H246A = mOtop1 H246A (Mus musculus, UniProt Q80VM9, H246A); experiment: patch-clamp, mOtop1 mutant; conditions: 10 μM; pH 5.5
Procedure, shortened: as §4

Otop1 channels = Otop1 channels (Mus musculus, UniProt Q80VM9); experiment: patch-clamp, pH 8.5-evoked Otop1 currents with preincubated HIMOP; conditions: 10 μM, preincubated at pH 7.4 for 2 min; 0 mV
Procedure, shortened: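 Mouse Otop1 was expressed with EGFP in PAC-knockout HEK293T cells and whole-cell recorded with Cs-aspartate pipette solution (pH 7.3). Test compound was preincubated with cells at pH 7.4 (NMDG-Cl bath, 10 mM HEPES) for 2 min, then pH 8.5 stimulus applied (NMDG-Cl bath, 10 mM Tris).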

CaV2.2, sequence (Q02294 whole entry): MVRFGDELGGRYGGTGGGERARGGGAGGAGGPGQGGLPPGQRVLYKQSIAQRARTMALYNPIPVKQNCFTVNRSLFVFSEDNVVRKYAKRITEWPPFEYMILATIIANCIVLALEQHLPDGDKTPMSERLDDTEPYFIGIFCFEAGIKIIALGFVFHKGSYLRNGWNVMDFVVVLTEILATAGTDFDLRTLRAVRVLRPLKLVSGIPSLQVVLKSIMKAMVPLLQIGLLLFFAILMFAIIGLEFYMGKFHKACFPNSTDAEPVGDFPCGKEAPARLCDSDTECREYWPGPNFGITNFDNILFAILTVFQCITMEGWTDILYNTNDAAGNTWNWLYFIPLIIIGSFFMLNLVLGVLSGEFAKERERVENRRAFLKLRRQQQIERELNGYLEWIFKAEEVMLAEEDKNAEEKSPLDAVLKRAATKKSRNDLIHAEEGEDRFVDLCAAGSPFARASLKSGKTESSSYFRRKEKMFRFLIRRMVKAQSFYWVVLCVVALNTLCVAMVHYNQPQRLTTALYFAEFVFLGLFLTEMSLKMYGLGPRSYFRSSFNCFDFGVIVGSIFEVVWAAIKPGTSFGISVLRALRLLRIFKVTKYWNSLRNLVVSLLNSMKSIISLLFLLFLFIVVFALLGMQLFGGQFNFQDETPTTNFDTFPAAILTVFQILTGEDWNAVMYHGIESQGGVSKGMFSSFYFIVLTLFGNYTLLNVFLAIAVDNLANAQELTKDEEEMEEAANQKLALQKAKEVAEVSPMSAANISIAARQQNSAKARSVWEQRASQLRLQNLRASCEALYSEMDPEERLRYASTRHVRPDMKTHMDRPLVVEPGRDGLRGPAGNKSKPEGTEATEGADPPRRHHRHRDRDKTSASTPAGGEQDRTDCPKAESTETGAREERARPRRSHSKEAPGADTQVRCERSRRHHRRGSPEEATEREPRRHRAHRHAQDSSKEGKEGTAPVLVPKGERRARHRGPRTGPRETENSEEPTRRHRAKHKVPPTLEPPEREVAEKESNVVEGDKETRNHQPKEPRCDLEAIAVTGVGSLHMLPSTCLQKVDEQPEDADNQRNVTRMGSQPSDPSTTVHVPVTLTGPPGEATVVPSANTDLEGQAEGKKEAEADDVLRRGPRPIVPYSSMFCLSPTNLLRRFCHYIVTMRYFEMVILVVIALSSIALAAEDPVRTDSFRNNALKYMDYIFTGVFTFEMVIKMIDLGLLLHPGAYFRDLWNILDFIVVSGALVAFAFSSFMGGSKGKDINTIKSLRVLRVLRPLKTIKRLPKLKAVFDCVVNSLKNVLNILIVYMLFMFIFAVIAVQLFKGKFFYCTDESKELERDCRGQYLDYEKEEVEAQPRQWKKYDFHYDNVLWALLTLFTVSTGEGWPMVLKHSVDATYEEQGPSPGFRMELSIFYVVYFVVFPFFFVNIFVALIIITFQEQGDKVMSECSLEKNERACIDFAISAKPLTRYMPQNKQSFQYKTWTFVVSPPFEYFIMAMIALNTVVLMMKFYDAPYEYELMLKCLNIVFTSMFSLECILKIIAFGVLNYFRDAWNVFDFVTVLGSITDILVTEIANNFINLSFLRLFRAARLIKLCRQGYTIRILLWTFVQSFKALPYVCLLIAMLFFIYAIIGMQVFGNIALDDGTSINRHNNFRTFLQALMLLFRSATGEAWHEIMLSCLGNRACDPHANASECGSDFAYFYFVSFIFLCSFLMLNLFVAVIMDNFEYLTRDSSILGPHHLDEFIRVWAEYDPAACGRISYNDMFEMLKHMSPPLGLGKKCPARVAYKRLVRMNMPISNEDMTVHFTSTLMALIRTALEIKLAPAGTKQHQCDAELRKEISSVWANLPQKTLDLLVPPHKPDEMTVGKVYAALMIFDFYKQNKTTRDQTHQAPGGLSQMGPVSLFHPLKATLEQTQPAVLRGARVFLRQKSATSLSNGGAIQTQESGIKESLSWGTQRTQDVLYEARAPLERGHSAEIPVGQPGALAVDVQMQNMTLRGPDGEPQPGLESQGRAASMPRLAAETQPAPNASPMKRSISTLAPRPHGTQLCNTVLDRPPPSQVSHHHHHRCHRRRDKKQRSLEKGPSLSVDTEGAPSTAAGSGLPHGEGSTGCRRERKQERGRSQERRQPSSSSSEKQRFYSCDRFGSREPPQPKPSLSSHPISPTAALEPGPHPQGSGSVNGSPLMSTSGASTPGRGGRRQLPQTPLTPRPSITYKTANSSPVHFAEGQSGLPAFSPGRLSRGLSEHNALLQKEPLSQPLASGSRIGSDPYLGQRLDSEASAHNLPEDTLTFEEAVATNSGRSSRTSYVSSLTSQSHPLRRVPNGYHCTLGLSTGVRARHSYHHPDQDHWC
NaV1.2, sequence (P04775 whole entry): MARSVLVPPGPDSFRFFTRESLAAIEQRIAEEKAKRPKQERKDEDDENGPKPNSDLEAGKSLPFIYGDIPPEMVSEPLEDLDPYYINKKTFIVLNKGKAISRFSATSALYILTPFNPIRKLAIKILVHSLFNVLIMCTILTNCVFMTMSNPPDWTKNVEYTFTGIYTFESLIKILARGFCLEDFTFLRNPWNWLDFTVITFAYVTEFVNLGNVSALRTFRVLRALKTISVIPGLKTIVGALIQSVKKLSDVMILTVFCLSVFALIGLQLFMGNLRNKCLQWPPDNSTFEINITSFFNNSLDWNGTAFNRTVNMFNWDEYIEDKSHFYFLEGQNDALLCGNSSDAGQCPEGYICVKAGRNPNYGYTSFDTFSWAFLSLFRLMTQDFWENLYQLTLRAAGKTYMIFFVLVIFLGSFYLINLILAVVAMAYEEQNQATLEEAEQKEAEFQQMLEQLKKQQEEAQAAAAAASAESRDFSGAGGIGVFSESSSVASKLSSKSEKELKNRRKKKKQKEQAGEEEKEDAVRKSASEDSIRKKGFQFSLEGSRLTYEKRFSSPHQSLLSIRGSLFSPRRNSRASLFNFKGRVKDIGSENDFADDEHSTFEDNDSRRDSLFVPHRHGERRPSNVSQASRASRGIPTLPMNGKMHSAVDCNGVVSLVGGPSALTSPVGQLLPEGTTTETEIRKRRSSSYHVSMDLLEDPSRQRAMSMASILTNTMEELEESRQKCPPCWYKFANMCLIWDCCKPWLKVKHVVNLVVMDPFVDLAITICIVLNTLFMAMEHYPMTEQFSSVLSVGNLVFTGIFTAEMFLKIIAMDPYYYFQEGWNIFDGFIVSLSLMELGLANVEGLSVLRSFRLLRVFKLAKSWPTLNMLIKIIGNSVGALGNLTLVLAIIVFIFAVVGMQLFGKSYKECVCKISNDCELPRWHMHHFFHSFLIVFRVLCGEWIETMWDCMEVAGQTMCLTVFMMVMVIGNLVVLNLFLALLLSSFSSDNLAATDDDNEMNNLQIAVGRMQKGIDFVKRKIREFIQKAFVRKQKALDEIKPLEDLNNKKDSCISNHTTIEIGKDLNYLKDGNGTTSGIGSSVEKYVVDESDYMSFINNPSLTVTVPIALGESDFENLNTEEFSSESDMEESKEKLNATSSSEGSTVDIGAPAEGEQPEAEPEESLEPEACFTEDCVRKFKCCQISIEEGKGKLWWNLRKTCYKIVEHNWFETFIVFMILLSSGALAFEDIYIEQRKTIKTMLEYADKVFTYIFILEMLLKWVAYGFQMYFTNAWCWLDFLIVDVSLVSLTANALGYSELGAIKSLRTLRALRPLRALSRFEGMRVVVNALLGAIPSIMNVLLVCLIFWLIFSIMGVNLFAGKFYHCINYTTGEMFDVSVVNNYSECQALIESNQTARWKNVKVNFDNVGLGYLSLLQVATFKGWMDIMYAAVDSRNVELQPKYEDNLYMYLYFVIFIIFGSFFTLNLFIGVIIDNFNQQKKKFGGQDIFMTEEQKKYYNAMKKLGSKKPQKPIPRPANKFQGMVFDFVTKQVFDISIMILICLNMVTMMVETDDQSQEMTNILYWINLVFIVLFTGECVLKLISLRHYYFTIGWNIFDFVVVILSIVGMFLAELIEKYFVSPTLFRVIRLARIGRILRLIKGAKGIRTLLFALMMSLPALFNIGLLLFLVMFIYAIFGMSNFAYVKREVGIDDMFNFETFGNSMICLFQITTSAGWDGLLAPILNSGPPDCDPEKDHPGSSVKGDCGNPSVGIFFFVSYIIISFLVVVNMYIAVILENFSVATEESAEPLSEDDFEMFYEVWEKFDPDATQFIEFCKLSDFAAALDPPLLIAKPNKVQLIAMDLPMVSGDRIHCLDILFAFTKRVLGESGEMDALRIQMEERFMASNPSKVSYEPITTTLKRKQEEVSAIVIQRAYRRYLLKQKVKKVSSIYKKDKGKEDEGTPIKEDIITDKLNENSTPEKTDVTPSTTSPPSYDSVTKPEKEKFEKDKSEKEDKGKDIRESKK
Kir2.1, sequence (P63252 whole entry): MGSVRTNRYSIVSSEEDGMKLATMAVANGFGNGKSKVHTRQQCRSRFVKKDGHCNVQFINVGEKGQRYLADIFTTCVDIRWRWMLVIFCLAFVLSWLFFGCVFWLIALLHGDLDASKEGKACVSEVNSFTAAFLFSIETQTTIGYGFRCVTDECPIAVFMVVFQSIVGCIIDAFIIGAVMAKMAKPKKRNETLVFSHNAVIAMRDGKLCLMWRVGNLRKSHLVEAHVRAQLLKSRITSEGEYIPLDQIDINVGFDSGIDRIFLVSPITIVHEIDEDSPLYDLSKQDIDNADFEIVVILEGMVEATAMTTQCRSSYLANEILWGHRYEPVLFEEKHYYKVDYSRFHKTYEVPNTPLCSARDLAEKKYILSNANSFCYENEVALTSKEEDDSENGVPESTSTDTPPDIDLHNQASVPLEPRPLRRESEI

sensitivity of channel to compound (NaV1.2)	sensitivity of channel to compound (CaV2.2)	sensitivity of channel to compound (ASIC3)	effect of mutation on MFaN's potentiation effect vs WT mOtop1 (mOtop1 R554Q)	response of mutant to MFaN compared to wild-type mOtop1 (mOtop1 D244A)	sensitivity of channel to compound (ASIC1a)	sensitivity of channel to compound (Kir2.1)	response of mutant to MFaN compared to wild-type mOtop1 (mOtop1 L243A)	inhibition ratio (CaV3.1)	response of mutant to MFaN compared to wild-type mOtop1 (mOtop1 T233A)	inhibition ratio (CaV2.2)	sensitivity of channel to compound (NaV1.7; vs 0.1% DMSO)	effect of mutation on MFaN's potentiation effect vs WT mOtop1 (mOtop1 R554N)	response of mutant to MFaN compared to wild-type mOtop1 (mOtop1 T240A)	response of mutant to MFaN compared to wild-type mOtop1 (mOtop1 H246A)	sensitivity of channel to compound (CaV3.1; vs 0.1% DMSO)	effect on pH 8.5-evoked Otop1 currents (Otop1 channels)	inhibition ratio (NaV1.7)	SMILES	inhibition ratio (NaV1.5)	inhibition ratio (hERG)
completely resistant	completely resistant	completely resistant																Cc1cc(NC(=O)c2ccc(Br)o2)ccc1NC(=O)c1ccco1 [B2FAMP, 5-Bromo-N-[4-(2-furoylamino)-3-methylphenyl]-2-furamide]		
completely resistant		completely resistant	eliminated	markedly reduced	completely resistant	completely resistant	significantly enhanced	11.7%	markedly reduced	7.9%	completely resistant	eliminated	markedly reduced	significantly enhanced				Cc1ccc(C(=O)Nc2ccc3ccccc3c2)o1 [MFaN, 5-methyl-N-2-naphthyl-2-furamide]	14.8%	13.7%
completely resistant	completely resistant	completely resistant			completely resistant	completely resistant									completely resistant	significantly enhanced	11.3%	CC(C)c1noc2ncc(C(=O)c3ccccc3O)cc12 [HIMOP, (2-hydroxyphenyl)-(3-propan-2-yl-5-isoxazolo[5,4-b]pyridinyl)methanone]	8.9%	8.5%
